In brackets after ≈: the same amount, converted by molar mass. Activity calls are given as the source filed them. The calls are words filed in the database; no cut-off is given here.
Assays:
[1] = Cytotoxic dose at which 50% growth of normal cells is inhibited; format: cell-based; conditions: chlorocebus sabaeus, Vero cells; read-out: CyD50
Outline: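 Cell-growth cytotoxicity in Vero cells or human skin fibroblasts. Serial 2-fold dilutions in M-199 with 6% newborn calf serum were added in quadruplicate to 10⁶ cells and held 6 days at 37 °C. Cells were trypsinized, counted and reseeded with compound, repeated five times. Generation time was calculated per concentration. CyD50 = lowest concentration at least doubling generation time versus untreated cells.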

[2] = tested on: Enterovirus C; assay: The ratio of the poliovirus viral titer of the virus control (reduction factor) to the viral titer in the presence of the maximal non-toxic dose (RF MNTD); format: functional
Outline: (§1)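 Poliovirus type 1 Brunhilde 1A/S3 in Vero monolayers. Serial 10-fold virus dilutions adsorbed 1 h at 37 °C, then serial 2-fold compound dilutions were added. Incubated at 37 °C and scored for CPE by light microscopy, with a 3-day readout. Titer reduction is control/treated TCD50/mL. ED99 is the minimum concentration inhibiting 99% of virus. Virus, cell and compound controls were included.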

[3] = tested on: Enterovirus C; assay: Maximal non-toxic dose (MNTD) that shows antiviral activity.; format: functional
Outline: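 End-point titration. Poliovirus type 1 Brunhilde was run in Vero cells at 37 °C with a 3-day read. Rhinovirus 15 was run in human skin fibroblasts at 33 °C with a 7-day read. Monolayers got serial 10-fold virus dilutions and adsorbed 1 h at 37 °C, then serial 2-fold compound dilutions (DMSO stock in maintenance medium). CPE was read by light microscopy. RF = control titer (TCD50/mL) / titer at maximal nontoxic dose.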

[4] = tested on: Enterovirus C; assay: Minimum drug concentration at which 99% of the polio virus is inhibited; NA= Not active; format: functional, organism-based; outline: as §1
[5] = species: Rattus norvegicus; assay: Mutagenicity evaluated by calculating number of revertants using Salmonella Typhimurium strain TA 98 (0.25 mg/plate) without S9 mix from rat liver; format: functional
Outline: (§2)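 Ames plate incorporation assay with Salmonella typhimurium TA98 or TA100, without S9, at 0.25 mg/plate. Revertants per plate were counted on duplicate plates per dose. Quercetin was the standard mutagen.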

[6] = species: Rattus norvegicus; assay: Mutagenicity evaluated by calculating number of revertants using Salmonella Typhimurium strain TA 100 (0.25 mg/plate) without S9 mix from rat liver according to the plate incorporation assay.; format: functional; outline: as §2
[7] = Therapeutic Index measured as the ratio of CyD50(polio) / ED99(polio) values; format: organism-based; conditions: enterovirus c; read-out: Therapeutic index 99
Outline: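 TI99 = CyD50/ED99 for poliovirus. ED99 came from end-point titration in Vero cells at 37 °C over 3 days. CyD50 came from Vero cell growth: 10⁶ cells were given serial 2-fold compound dilutions in quadruplicate for 6 days at 37 °C, then trypsinized, counted and reseeded, repeated five times. Generation time was calculated per concentration.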

[8] = tested on: Human rhinovirus sp.; assay: Cytotoxic dose at which 50% growth of normal cells is inhibited against rhino virus infection.; format: functional
Outline: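 Human skin fibroblasts, 10⁶ cells per flask, given serial 2-fold dilutions in quadruplicate in M-199 with 6% newborn calf serum and held 6 days at 37 °C. Cells were trypsinized, counted in a chamber and reseeded with compound over five repeat cycles. CyD50 = lowest concentration at least doubling cell generation time relative to untreated control.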

[9] = tested on: Human rhinovirus sp.; assay: Minimum drug concentration at which 99% of the rhino virus is inhibited.; format: functional
Outline: (§3)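 End-point titration with rhinovirus type 15 on human skin fibroblast monolayers. Cells were infected with serial 10-fold virus dilutions and allowed 1 h adsorption at 37 °C. Serial 2-fold compound dilutions were then added and plates incubated at 33 °C. CPE was read daily by light microscopy for at least 1 week, titres as TCD50/mL. ED99 = minimum concentration inhibiting 99% of virus.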

[10] = tested on: Enterovirus C; assay: Minimal dose which produces titer reduction at 10 ug/mL (mD RF10e3); format: functional
[11] = Therapeutic Index measured as the ratio of CyD50 (rhino) / ED99 (rhino) values.; conditions: read-out: Therapeutic index 99
Outline: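 TI99 = CyD50/ED99 for rhinovirus 15. ED99 came from end-point titration in human skin fibroblasts at 33 °C over 7 days. CyD50 came from fibroblast growth: 10⁶ cells were given serial 2-fold compound dilutions in quadruplicate for 6 days at 37 °C, then counted and reseeded, repeated five times. Generation time was calculated per concentration.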

[12] = tested on: Enterovirus C; assay: Minimum drug concentration at which 99% of the polio virus is inhibited; format: functional; outline: as §1
[13] = tested on: Human rhinovirus sp.; assay: Minimum drug concentration at which 99% of the rhino virus is inhibited; NA= not active; format: functional, organism-based; outline: as §3
[14] = tested on: Enterovirus C; assay: Minimum drug concentration at which 99% of the polio virus is inhibited; NA= not active; format: functional, organism-based; outline: as §1

Compound | CC50 [1] | Reduction factor [2] | Max non-toxic dose [3] | ED99 [4] | Revertants/plate [5] | Revertants/plate [6] | selectivity ratio [7] | CyD50 [8] | ED99 [9] | Minimal dose [10] | selectivity ratio [11] | ED99 [12] | ED99 [13] | ED99 [14]
COc1ccc(-c2oc3c(OC)cccc3c(=O)c2OC)cc1 | > 200 µg/mL | 1 | 100 µg/mL | inactive |  |  |  |  |  |  |  |  |  | 
O=c1c(O)c(-c2ccc(O)c(O)c2)oc2cc(O)cc(O)c12 [QUERCETIN] |  |  |  |  | 1100 | 589 |  |  |  |  |  |  |  | 
COc1cc(OC)c2c(=O)c(OC)c(-c3ccc(O)cc3)oc2c1 | 100 µg/mL (≈ 305 µM) | 100000 | 100 µg/mL |  |  |  | 10 | 100 µg/mL | 20 µg/mL | 5 µg/mL | 5 | 10 µg/mL |  | 
Cc1ccc2c(=O)c(OC(C)C)c(-c3ccc(O)cc3)oc2c1 | 2 µg/mL (≈ 6.44 µM) |  |  |  |  |  |  | 2 µg/mL |  |  |  |  | inactive | 
COc1cc(-c2oc3cc(O)c(OC)c(O)c3c(=O)c2OC)ccc1O | 1 µg/mL (≈ 2.78 µM) | 10000 | 10 µg/mL | inactive |  |  |  |  |  | 1 µg/mL |  |  |  | 
COc1c(-c2ccc(Cl)cc2)oc2cc(Cl)ccc2c1=O | 20 µg/mL (≈ 62.3 µM) | 1 | 25 µg/mL |  |  |  |  |  |  |  |  |  |  | inactive
COc1cc(O)c2c(=O)c(OC)c(-c3ccc(O)c(O)c3)oc2c1OC | > 5 µg/mL | 100000 | 10 µg/mL |  |  |  | 25 | 20 µg/mL | 2 µg/mL | 0.5 µg/mL | 10 | 0.2 µg/mL |  | 
COc1cc2oc(-c3ccc(O)cc3)c(OC)c(=O)c2c(O)c1OC [PENDULETIN] | 100 µg/mL (≈ 290 µM) | 1000000 | 100 µg/mL |  |  |  | 500 | 10 µg/mL | 10 µg/mL | 0.1 µg/mL | 1 | 0.2 µg/mL |  | 
COc1cc(O)c2c(=O)c(OC)c(-c3ccc(O)cc3)oc2c1 [KUMATAKENIN] | 100 µg/mL (≈ 318 µM) | 1000000 | 100 µg/mL |  |  |  | 333 | 100 µg/mL | 2.5 µg/mL | 0.3 µg/mL | 40 | 0.3 µg/mL |  | 
COc1ccc(-c2oc3cc(Cl)ccc3c(=O)c2OC)cc1 | > 200 µg/mL | 1 | 100 µg/mL |  |  |  |  |  |  |  |  |  |  | inactive
COc1c(-c2ccc(O)cc2)oc2cccc(O)c2c1=O | 25 µg/mL (≈ 87.9 µM) | 10000 | 5 µg/mL |  |  |  | 50 | 5 µg/mL | 1 µg/mL | 1.5 µg/mL | 5 | 0.5 µg/mL |  | 
